{
  "source": "ChEMBL document CHEMBL4330180",
  "about": "“Identification of Portimine B, a New Cell Permeable Spiroimine That Induces Apoptosis in Oral Squamous Cell Carcinoma” (ACS Med Chem Lett, 2019)",
  "key": {"HN12 [1]": {"system": "HN12", "experiment": "Induction of apoptosis in human HN12 cells assessed as increase in DR5 mRNA expression at antiproliferative IC50 over 36 hrs by RT-qPCR analysis", "type": "functional, cell-based", "in_short": "(§1)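 OCSCC cultures treated at the IC50 from the ATP proliferation assay. cDNA libraries were made from the treated cells and analysed for apoptotic transcripts by Taqman RT-qPCR. Three independent experiments were run, each in triplicate, with error bars given as SEM.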"}, "[2]": {"experiment": "(§2) Antiproliferative activity against human HN12 cells after 48 hrs by ATP-based Cell Titer-Glo assay", "type": "functional", "settings": "HN12, 48 h", "in_short": "(§3)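 OCSCC cells cultured with increasing concentrations of purified compound (98% by UPLC-PDA). Read-out was ATP-based luminescent proliferation. Exposure is given as 48 h in the figure legend and 36 h in the text. IC50 values were taken from the dose-response curves. Error bars are SD.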"}, "[3]": {"experiment": "Permeability of the compound at 100 uM after 6 hrs by PAMPA", "type": "ADME"}, "HN12 [4]": {"system": "HN12", "experiment": "Induction of apoptosis in human HN12 cells assessed as increase in NOXA mRNA expression at antiproliferative IC50 over 36 hrs by RT-qPCR analysis", "type": "functional, cell-based", "in_short": "as §1"}, "HN12 [5]": {"system": "HN12", "experiment": "Induction of apoptosis in human HN12 cells assessed as genomic DNA laddering after 48 hrs by agarose gel electrophoresis method", "type": "functional, cell-based", "in_short": "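HN12 cells treated for 48 h at the proliferation-assay IC50 and at a semilog dose above and below it. Genomic DNA was resolved electrophoretically and scored for laddering.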"}, "UMSCC23 [6]": {"system": "UMSCC23", "experiment": "Induction of apoptosis in human UMSCC23 cells assessed as increase in GADD45alpha mRNA expression at antiproliferative IC50 over 36 hrs by RT-qPCR analysis", "type": "functional, cell-based", "in_short": "as §1"}, "UMSCC23 [7]": {"system": "UMSCC23", "experiment": "Induction of apoptosis in human UMSCC23 cells assessed as increase in NOXA mRNA expression at antiproliferative IC50 over 36 hrs by RT-qPCR analysis", "type": "functional, cell-based", "in_short": "as §1"}, "HN12 [8]": {"system": "HN12", "experiment": "Induction of apoptosis in human HN12 cells assessed as increase in Bcl2 mRNA expression at antiproliferative IC50 over 36 hrs by RT-qPCR analysis", "type": "functional, cell-based", "in_short": "as §1"}, "UMSCC23 [9]": {"system": "UMSCC23", "experiment": "Induction of apoptosis in human UMSCC23 cells assessed as increase in Bcl2 mRNA expression at antiproliferative IC50 over 36 hrs by RT-qPCR analysis", "type": "functional, cell-based", "in_short": "as §1"}, "UMSCC23 [10]": {"system": "UMSCC23", "experiment": "Induction of apoptosis in human UMSCC23 cells assessed as increase in DR5 mRNA expression at antiproliferative IC50 over 36 hrs by RT-qPCR analysis", "type": "functional, cell-based", "in_short": "as §1"}, "HN12 [11]": {"system": "HN12", "experiment": "Induction of apoptosis in human HN12 cells assessed as increase in GADD45alpha mRNA expression at antiproliferative IC50 over 36 hrs by RT-qPCR analysis", "type": "functional, cell-based", "in_short": "as §1"}, "UMSCC23 [12]": {"system": "UMSCC23", "experiment": "Antiproliferative activity against human UMSCC23 cells after 48 hrs by ATP-based Cell Titer-Glo assay", "type": "functional", "settings": "for IC50: UMSCC23, 48 h", "in_short": "as §3"}, "HN12 [13]": {"system": "HN12", "experiment": "as §2", "type": "functional", "in_short": "as §3"}},
  "note": "Active and inactive are the calls of the source. The rule behind the calls is not given here.",
  "data": [
    {"compound": "C=CC1=C[C@@H]2[C@@H]3O[C@](O)(CC[C@H](O)[C@@H](C)C[C@@H](O)C3=O)CC(=O)C3=NCC[C@@]32CC1", "values": [
      {"measurement": "Activity", "setting": "HN12 [1]", "value": "Active"},
      {"measurement": "IC50", "setting": "[2]", "value": 116, "unit": "nM"},
      {"measurement": "permeability", "setting": "[3]", "value": 35, "unit": "%"},
      {"measurement": "Activity", "setting": "HN12 [4]", "value": "Active"},
      {"measurement": "Activity", "setting": "HN12 [5]", "value": "Active"},
      {"measurement": "Activity", "setting": "UMSCC23 [6]", "value": "Active"},
      {"measurement": "Activity", "setting": "UMSCC23 [7]", "value": "Active"},
      {"measurement": "Activity", "setting": "HN12 [8]", "value": "Active"},
      {"measurement": "Activity", "setting": "UMSCC23 [9]", "value": "Active"},
      {"measurement": "Activity", "setting": "UMSCC23 [10]", "value": "Active"},
      {"measurement": "Activity", "setting": "HN12 [11]", "value": "Active"},
      {"measurement": "IC50", "setting": "UMSCC23 [12]", "value": 229, "unit": "nM"}
    ]},
    {"compound": "C=CC1=C[C@@H]2[C@@H]3O[C@]4(CC[C@H](O4)[C@@H](C)C[C@@H](O)C3=O)C[C@H](O)C3=NCC[C@@]32CC1", "values": [
      {"measurement": "Activity", "setting": "HN12 [1]", "value": "Active"},
      {"measurement": "Activity", "setting": "HN12 [13]", "value": "Dose-dependent effect"},
      {"measurement": "IC50", "setting": "[2]", "value": 2.8, "unit": "nM"},
      {"measurement": "permeability", "setting": "[3]", "value": 54, "unit": "%"},
      {"measurement": "Activity", "setting": "HN12 [4]", "value": "Active"},
      {"measurement": "Activity", "setting": "HN12 [5]", "value": "Active"},
      {"measurement": "Activity", "setting": "UMSCC23 [6]", "value": "Active"},
      {"measurement": "Activity", "setting": "UMSCC23 [7]", "value": "Active"},
      {"measurement": "Activity", "setting": "HN12 [8]", "value": "Active"},
      {"measurement": "Activity", "setting": "UMSCC23 [9]", "value": "Active"},
      {"measurement": "Activity", "setting": "UMSCC23 [10]", "value": "Active"},
      {"measurement": "Activity", "setting": "HN12 [11]", "value": "Active"},
      {"measurement": "Activity", "setting": "UMSCC23 [12]", "value": "Dose-dependent effect"},
      {"measurement": "IC50", "setting": "UMSCC23 [12]", "value": 3.2, "unit": "nM"}
    ]},
    {"compound": "C[C@]12C=CC(=O)C=C1CC[C@@H]1[C@@H]2C(=O)C[C@@]2(C)[C@H]1CC[C@]2(O)C(=O)CO", "note": "[PREDNISONE]", "values": [
      {"measurement": "permeability", "setting": "[3]", "value": 12, "unit": "%"}
    ]}
  ]
}
